Assay results from PubChem BioAssay AID588829 (Broad Institute, 2011).
The source made the active and inactive calls.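 Rule for the calls: active = compounds lowering the cell energy light signal whose fitted half-effect dose is at most twice the top tested dose; inconclusive = flat curve with a 30 to 70% drop, or poor fit; inactive = the rest.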

System: ldlA[mSR-BI] CHO cells viability, CellTiter-Glo ATP luminescence, 24 h
Assay: cytotoxicity in ldlA[mSR-BI] CHO cells, dose response, cytotoxicity control for SR-BI HDL uptake inhibitor project, cell-based, CellTiter-Glo luminescence, 24 h, dry powder, set 2 (AID 588829)
Details: not given
Procedure, shortened: (§1)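 Material – ldlA cells expressing mouse scavenger receptor SR-BI · Dosing – compound series of 8 concentrations, delivered by pin transfer · Incubation – 24 h at 37 °C exposure, 10 min detection incubation · Signal – CellTiter-Glo ATP luminescence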
`CCCCCCC1CCC/C1=N\NC(N)=S` (stereo unspecified) showed an IC50 of 9.05 µM.

System: not listed separately
Assay: as above
Details: ldlA[mSR-BI] CHO cells viability, CellTiter-Glo ATP luminescence, 24 h; at 30 µM (top of the series)
Procedure, shortened: as §1
In the case of `C[C@@H]1CN([C@@H](C)CO)C(=O)Cc2cc(NC(=O)Nc3ccc(C(F)(F)F)cc3)ccc2O[C@@H]1CN(C)S(=O)(=O)c1ccc(Cl)cc1`, the activity change, negative = toxicity is reported as -71.3% (inactive).

Same assay, conditions: ldlA[mSR-BI] CHO cells viability, CellTiter-Glo ATP luminescence, 24 h; at 35 µM (top of the series)
In the case of `CCC(=O)N1CCc2cc(-c3csc(NC(=O)c4cccc(OC)c4)n3)ccc21`, the activity change, negative = toxicity is reported as 2.38% (inactive).
With `COc1cc(OC)cc(C(=O)Nc2nc(-c3ccc4c(c3)CCN4C(=O)OC(C)(C)C)cs2)c1` the activity change, negative = toxicity was 12.9% (inactive).
In the case of `C[C@H](C(=O)NC1CCCC1)N(C(=O)Cn1nnc(-c2ccc3c(c2)OCO3)n1)C1CCCCC1`, the activity change, negative = toxicity is reported as 11.2% (inactive).
With `CC(C)(Sc1cc(C(C)(C)C)c(O)c(C(C)(C)C)c1)Sc1cc(C(C)(C)C)c(O)c(C(C)(C)C)c1` the activity change, negative = toxicity was 14.8% (inactive).
With `COc1cc(OC)cc(C(=O)Nc2nc(-c3ccc4c(c3)CCN4C(=O)CN(C)C)cs2)c1` the activity change, negative = toxicity was 8.9% (inactive).
With `COc1c(NC(=O)C(=O)c2ccc(OCCN3CCOCC3)c3ccccc23)cc(C(C)(C)C)cc1NS(C)(=O)=O` the activity change, negative = toxicity was -4.11% (inactive).
In the case of `Cc1ccc2oc(-c3cccc(NC(=O)c4cc(-n5cnnc5)ccc4Cl)c3)nc2c1`, the activity change, negative = toxicity is reported as -6.36% (inactive).
With `CC1CCC/C=C/C2CC(O)CC2C(O)/C=C\C(=O)O1` (stereo unspecified) the activity change, negative = toxicity was -13.3% (inactive).
With `CCC(=O)N1CC(C)(C)c2cc(-c3csc(NC(=O)c4cc(OC)cc(OC)c4)n3)ccc21` the activity change, negative = toxicity was 1.55% (inactive).
In the case of `C[C@@H]1CN([C@H](C)CO)C(=O)c2cc(NC(=O)Cc3cn(C)c4ccccc34)ccc2O[C@H]1CN(C)S(=O)(=O)c1ccc(Cl)cc1`, the activity change, negative = toxicity is reported as 3.86% (inactive).
For `CC(=O)N1CCc2cc(-c3nc(NC(=O)c4cccc(OC(F)(F)F)c4)sc3C)ccc21`, the activity change, negative = toxicity was -14.1% (inactive).
In the case of `CCNC(=O)N1CCc2cc(-c3csc(NC(=O)c4cc(OC)cc(OC)c4)n3)ccc21`, the activity change, negative = toxicity is reported as 9.7% (inactive).
In the case of `COCC(=O)N1CCc2cc(-c3csc(NC(=O)c4cc(OC)cc(OC)c4)n3)ccc21`, the activity change, negative = toxicity is reported as 10.9% (inactive).
For `COc1ccc(-c2cc(CC(=O)N(C3CCCCC3)C(C)C(=O)NC3CCCC3)no2)cc1OC` (stereo unspecified), the activity change, negative = toxicity was 13.9% (inactive).
